These results are taken from ChEMBL document CHEMBL4177580, “New 5-HT1A, 5HT2A and 5HT2C receptor ligands containing a picolinic nucleus: Synthesis, in vitro and in vivo pharmacological evaluation” (Bioorg Med Chem, 2017).

Series [1] relates to Mus musculus. Description: Toxicity in Swiss albino mouse assessed as reduction in spontaneous locomotor activity at 7.5 mg/kg, ip dosed 60 mins before test. Conditions: in vivo, 1 h. Type of series: organism-based. A digest of the protocol: (§1)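 Spontaneous locomotion: mice dosed i.p. 60 min before being placed individually in an actometer for 30 min. Distance travelled read at 6 and 30 min. Cages cleaned with 70% ethanol between animals. One-way ANOVA with Dunnett's; mean ± SEM of one experiment.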

Series [2] deals with T1, Adrenergic receptor alpha-1 (Rattus norvegicus, UniProt P15823+P23944+P43140).
T1 sequence (P15823 whole entry): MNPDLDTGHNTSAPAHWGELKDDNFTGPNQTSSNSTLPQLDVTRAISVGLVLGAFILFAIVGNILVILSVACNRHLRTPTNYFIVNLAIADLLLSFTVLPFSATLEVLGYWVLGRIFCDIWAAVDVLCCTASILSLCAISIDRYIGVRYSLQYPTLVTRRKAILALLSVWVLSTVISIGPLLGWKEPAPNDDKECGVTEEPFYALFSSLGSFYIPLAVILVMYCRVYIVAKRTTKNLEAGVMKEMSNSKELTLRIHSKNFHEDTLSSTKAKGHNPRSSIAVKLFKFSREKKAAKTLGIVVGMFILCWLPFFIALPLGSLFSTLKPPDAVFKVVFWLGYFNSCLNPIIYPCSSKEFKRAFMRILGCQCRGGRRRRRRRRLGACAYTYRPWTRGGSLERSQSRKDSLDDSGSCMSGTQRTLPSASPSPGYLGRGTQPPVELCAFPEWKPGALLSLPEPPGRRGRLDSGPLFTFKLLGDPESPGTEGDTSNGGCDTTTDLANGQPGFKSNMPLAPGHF
T1 sequence (P23944 whole entry): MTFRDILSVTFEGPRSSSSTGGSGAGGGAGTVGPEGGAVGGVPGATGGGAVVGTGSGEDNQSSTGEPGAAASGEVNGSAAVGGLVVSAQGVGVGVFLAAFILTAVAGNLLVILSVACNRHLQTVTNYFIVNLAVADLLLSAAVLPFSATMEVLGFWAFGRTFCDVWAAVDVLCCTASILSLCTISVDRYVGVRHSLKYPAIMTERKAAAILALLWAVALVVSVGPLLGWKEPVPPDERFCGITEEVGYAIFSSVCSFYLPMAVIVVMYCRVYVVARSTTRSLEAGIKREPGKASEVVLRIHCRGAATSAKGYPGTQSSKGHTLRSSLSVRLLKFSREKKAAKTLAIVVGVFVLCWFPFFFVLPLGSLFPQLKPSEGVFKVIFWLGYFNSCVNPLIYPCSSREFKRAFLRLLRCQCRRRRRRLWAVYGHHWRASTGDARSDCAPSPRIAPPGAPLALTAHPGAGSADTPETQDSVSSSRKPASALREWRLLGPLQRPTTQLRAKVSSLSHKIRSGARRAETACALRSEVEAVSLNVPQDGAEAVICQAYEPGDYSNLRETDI
T1 sequence (P43140 whole entry): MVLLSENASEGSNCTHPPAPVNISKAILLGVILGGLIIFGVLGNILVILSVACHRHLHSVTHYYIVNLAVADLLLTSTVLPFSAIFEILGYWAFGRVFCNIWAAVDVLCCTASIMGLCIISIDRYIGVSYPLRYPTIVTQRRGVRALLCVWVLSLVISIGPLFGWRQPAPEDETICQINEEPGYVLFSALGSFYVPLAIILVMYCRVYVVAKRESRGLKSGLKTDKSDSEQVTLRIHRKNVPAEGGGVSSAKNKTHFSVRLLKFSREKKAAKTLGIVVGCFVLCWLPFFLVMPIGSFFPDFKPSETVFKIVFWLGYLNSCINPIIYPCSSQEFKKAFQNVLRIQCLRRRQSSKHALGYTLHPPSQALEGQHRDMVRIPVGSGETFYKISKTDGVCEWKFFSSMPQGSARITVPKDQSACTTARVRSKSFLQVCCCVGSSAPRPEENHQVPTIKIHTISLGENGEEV
Description: Displacement of [3H]prazosin from adrenergic alpha1 receptor in rat cerebral cortex.

In series [3] the target is T2, 5-hydroxytryptamine receptor 2C (Rattus norvegicus, UniProt P08909).
T2 sequence (P08909 whole entry): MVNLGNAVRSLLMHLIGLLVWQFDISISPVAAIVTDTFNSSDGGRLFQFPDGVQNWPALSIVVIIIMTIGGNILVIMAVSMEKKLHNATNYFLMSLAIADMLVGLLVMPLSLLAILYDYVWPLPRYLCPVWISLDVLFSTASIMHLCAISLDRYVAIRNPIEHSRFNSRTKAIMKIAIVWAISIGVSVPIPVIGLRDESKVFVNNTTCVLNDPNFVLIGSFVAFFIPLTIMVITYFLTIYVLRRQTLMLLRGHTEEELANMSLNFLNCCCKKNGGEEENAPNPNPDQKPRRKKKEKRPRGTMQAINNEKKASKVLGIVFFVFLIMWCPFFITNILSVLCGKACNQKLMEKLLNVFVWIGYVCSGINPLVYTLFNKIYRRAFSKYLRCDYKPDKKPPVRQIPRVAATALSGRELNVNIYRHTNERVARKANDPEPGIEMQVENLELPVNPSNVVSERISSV
Put plainly: Displacement of [3H]mesulergine from serotonin 5-HT2C receptor in Sprague-Dawley rat brain cortex homogenates incubated for 15 mins by liquid scintillation spectrometry. (In general: Loss of bound radioactivity is the signal in a displacement assay; it reports binding, not function.)

In series [4] the test system is Mus musculus. Put plainly: Toxicity in Swiss albino mouse assessed as reduction in spontaneous locomotor activity at 60 mg/kg, ip dosed 60 mins before test and measured after 6 mins. Type of series: organism-based. Particulars: in vivo, 0.1 h. A digest of the protocol: as §1
The subject of series [5] is Mus musculus. Put plainly: Anxiolytic-like activity in Swiss albino mouse assessed as increase in time spent in open arms at 3.75 to 15 mg/kg measured for 5 mins test period by elevated plus maze test. Type of series: functional, organism-based.
Series [6] deals with 5-hydroxytryptamine receptor 2A (Rattus norvegicus, UniProt P14842). Put plainly: Displacement of [3H]ketanserin from serotonin 5-HT2A receptor in Sprague-Dawley rat brain cortex homogenates incubated for 15 mins by liquid scintillation spectrometry.
5-hydroxytryptamine receptor 2A, sequence (P14842 whole entry): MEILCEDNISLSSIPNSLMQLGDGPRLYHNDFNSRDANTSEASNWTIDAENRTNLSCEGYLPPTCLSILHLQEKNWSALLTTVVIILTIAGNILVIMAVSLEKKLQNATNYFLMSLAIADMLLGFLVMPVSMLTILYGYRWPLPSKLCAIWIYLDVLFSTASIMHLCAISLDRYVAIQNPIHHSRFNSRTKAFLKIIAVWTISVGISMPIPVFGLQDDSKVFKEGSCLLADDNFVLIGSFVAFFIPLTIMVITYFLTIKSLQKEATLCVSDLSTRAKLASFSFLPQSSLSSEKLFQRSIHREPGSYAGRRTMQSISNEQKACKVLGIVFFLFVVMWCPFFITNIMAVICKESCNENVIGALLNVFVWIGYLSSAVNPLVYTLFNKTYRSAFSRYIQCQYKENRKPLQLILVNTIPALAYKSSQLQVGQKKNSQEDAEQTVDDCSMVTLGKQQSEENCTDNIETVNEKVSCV
Series [7] has as its system Mus musculus. Description: Toxicity in Swiss albino mouse assessed as effect on motor coordination at 3.75 to 15 mg/kg, ip dosed 60 mins before test by Chimney test. Type of series: organism-based. Particulars: in vivo, 1 h. In short, it runs like this:
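Chimney test in male Swiss mice after i.p. dosing 60 min earlier: impairment defined as failure to climb backwards up a tube (3 cm inner diameter, 25 cm long) within 60 s. Animals pre-trained once daily for 3 days. One-way ANOVA with Dunnett's.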

In series [8] the test system is Mus musculus. Description: Toxicity in Swiss albino mouse assessed as induction of impairment of motor coordination by measuring reduction in time spent on rota-rod at 60 mg/kg, ip dosed 60 mins before test by rotarod test. Particulars: in vivo, 1 h. Type of series: organism-based. A digest of the protocol:
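Rotarod in male Swiss mice, i.p. dosing 60 min pre-test: impairment is inability to stay 1 min on a rod turning at 18 rpm, after 3 days of daily training. Mean ± SEM of 2 independent experiments; one-way ANOVA with Dunnett's.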
(The rotarod test checks motor coordination on a turning rod.)

Series [9] has as its system Rattus norvegicus. Put plainly: In-vivo 5-HT1A receptor agonist activity in Wistar rat assessed as induction of lower lip retraction by measuring lower lip retraction score at 30 mg/kg, ip dosed 15 mins before test (reference value: 0.0 +/- 0.0).
Series [10] deals with D(1A) dopamine receptor (Homo sapiens, UniProt P21728). Description: Displacement of [3H]SCH-23390 from human recombinant dopamine D1 receptor expressed in CHO cells. Type of series: cell-based.
D(1A) dopamine receptor, sequence (P21728 whole entry): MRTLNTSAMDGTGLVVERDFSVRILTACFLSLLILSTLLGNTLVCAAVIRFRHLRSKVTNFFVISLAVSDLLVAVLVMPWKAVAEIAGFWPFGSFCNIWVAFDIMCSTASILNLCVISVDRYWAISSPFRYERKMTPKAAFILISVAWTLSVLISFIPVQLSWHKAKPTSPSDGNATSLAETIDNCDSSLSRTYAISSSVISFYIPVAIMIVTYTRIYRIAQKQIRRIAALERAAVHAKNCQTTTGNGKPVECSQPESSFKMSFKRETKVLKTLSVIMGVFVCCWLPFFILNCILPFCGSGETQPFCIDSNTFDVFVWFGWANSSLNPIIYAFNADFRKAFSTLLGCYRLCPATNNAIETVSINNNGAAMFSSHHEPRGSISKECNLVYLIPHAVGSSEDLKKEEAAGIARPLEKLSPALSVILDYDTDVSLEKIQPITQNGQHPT

SMILES strings stand for the structures. Calls of active or inactive are those of the source. A value given as a limit tells only on which side of the number the result lay.

The Ki is the dissociation constant of the complex between target and ligand, obtained from inhibition or displacement. Consider `O=C(NCCN1CCN(c2ccc(Cl)c(Cl)c2)CC1)c1ccccn1`, for which the Activity entry in series [1] is “Non-Toxic”; in series [4], “Toxic”; in series [7] it was “Non-Toxic”; in series [8], “Toxic”. Moreover, the Ki is 0.031 µM in series [2], above 10 µM in [3], 0.0741 µM in [6] and 0.61 µM in [10]. In addition, the result in [5] was Active. Further, the Activity_index in series [9] was found to be 0.1429.
